Most compounds without a hit are left out; they make up all but 3.1% or so of the library.
ADAM10 inh: inhibits human ADAM10 | O14672 | recombinant ADAM10, EDANS/DABCYL FRET peptide cleavage, 3 h | inhibition, % at 7 µM | actives 0.62% (n = 370,000) | AID 720582;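 active = inhibition above a per-campaign cutoff equal to the mean of compounds falling between control-based bounds plus 3 SD, cut at about 20% in these data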
Target sequence (O14672 214-748 limits assumed): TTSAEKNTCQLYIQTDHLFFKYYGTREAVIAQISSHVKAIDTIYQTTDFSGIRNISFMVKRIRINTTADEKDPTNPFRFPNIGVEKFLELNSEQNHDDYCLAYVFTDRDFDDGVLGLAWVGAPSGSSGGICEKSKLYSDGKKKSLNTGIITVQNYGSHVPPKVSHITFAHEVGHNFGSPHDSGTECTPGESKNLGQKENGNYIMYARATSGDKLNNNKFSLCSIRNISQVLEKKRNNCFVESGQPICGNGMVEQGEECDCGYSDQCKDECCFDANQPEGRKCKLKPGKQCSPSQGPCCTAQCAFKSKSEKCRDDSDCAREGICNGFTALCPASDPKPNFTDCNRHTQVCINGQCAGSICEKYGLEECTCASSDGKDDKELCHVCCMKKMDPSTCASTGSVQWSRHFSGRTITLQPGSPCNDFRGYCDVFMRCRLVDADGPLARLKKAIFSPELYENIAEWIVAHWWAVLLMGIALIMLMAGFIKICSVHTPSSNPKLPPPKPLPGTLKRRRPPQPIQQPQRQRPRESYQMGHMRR
MPTP inh: inhibitors of mitochondrial permeability transition pore; isolated mouse mitochondria, Ca2+ swelling absorbance, 30 min; inhibition, % at 10 µM; actives 1.4% (n = 360,000); AID 602449;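 active = inhibition of 50% or more, scaled per plate between neutral and stimulator controls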
ADAM17 inh: ADAM17 inhibition, QFRET primary screen. recombinant ADAM17, EDANS/DABCYL FRET peptide cleavage. inhibition, % at 6.95 µM. actives 0.83% (n = 370,000). P78536. AID 720648;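 active = inhibition above the mean of compounds lying between control limits plus 3 SD, set per campaign, cut at about 8.5% in these data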
V-ATPase pHluor: regulators of yeast V-ATPase proton transport; response, % at 10 µM; actives 0.37% (n = 350,000); S. cerevisiae, pHLuorin cytosolic pH fluorescence; AID 504577; in the data active = response mostly above about 7.3%, no sharp cut-off; inactive = mostly below about 5.4%; also: actives read high
Hep lipid drop: hepatic lipid droplet formation modulation; AML12 mouse hepatocytes, oleate lipid droplets, BODIPY imaging; inhibition, % at 6.5 µM; actives 0.4% (n = 240,000);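 active = lipid droplet intensity inhibited by at least 50%, with more than 500 cells counted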
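Material – AML12 mouse liver cells · Also added – oleate loading, 100 µM · Compound dosing – 6.5 µM single-point dosing · Times – overnight treatment with compound plus oleate · Measured by – fluorescence imaging, 20x objective, two fields per well · Read-out – percent inhibition of filter-corrected integrated lipid droplet intensity per well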
aDG glyco up: alpha-DG glycosylation activation. actives 0.22% (n = 360,000). Pro5-aDG cells, alpha-DG glycosylation AlphaScreen (IIH6); 0% Pro5, 100% B10-LARGE cell signal. activation, % at 10 µM;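 active = activation of at least 8% versus controls, or a plate z-score of at least 8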;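 also: Pro5 are CHO cells carrying HIG-tagged alpha-DG that lacks glycosylation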
Rh123 counter: Rhodamine 123 counter-screen of mitochondrial pore hits. shares compounds with MPTP inh. isolated mitochondria, membrane potential, Rhodamine 123 fluorescence. inhibition, % at 10 µM. actives 78% (n = 5,000). AID 624504; in the data active = inhibition above about 22%
MPTP swell DR: MPTP inhibition, dose response swelling confirmation; shares compounds with MPTP inh; IC50, µM; isolated mitochondria swelling, absorbance; AID 651561; actives 58% (n = 780); in the data active = IC50 below about 20 µM
MPTP counter DR: MPTP inhibitor counter-screen activity, dose response; shares compounds with MPTP inh; isolated mitochondria counterscreen, fluorescence read-out; IC50, µM; actives 49% (n = 780); AID 651564; in the data active = IC50 below about 80 µM
Numbers stand for hits; i = inactive; nt = no result shown; ! = not confirmed by another sample.

SMILES	ADAM10 inh	MPTP inh	ADAM17 inh	V-ATPase pHluor	Hep lipid drop	aDG glyco up	Rh123 counter	others
c1ccc(-c2c[nH]c3ccc(OCc4ccc5ccccc5n4)c(-c4ccccc4)c23)cc1	i	nt	i	nt	nt	nt	nt
Cc1ccc(C)c(NC(=O)CSc2nc3nc(-c4cccs4)cc(C(F)(F)F)c3c(=O)[nH]2)c1	i	77	i	i	i	i	61
COc1cccc(-c2nnc(SCC(=O)Nc3ccc(OCc4ccccc4)cc3)n2Cc2ccco2)c1	i	nt	i	nt	nt	nt	nt
COC(=O)[C@]12C[C@H](CC(=O)NCC34CC5CC(CC(C5)C3)C4)C(=O)N(CCc3ccc(OC)c(OC)c3)C1=C[C@H](C1CCCC1)O[C@@H]2C	i	nt	i	nt	nt	nt	nt
CC1CCC2(CC1)CCN(CCCOC(=O)Nc1ccc3c(c1)OCO3)C2=O (stereo unspecified)	i	nt	i	nt	nt	nt	nt
C/C(=N\OCc1nc2ccccc2c(=O)n1/N=C/c1cc([N+](=O)[O-])ccc1O)c1ccccc1	i	74	i	i	i	i	51
Cc1ccc(C(=O)NC2CCCc3c2cnn3-c2ccc(F)cc2F)cn1 (stereo unspecified)	i	51.7	i	i	i	i	91.2
COc1ccc(-c2n(CC(=O)OC3CC(C)CCC3C(C)C)c3ccccc3[n+]2C)cc1 (stereo unspecified)	i	50.2	i	i	i	i	94.4
COC(=O)c1c(C)oc2ccc(NS(=O)(=O)c3cccs3)cc12	i	92	i	i	i	i	57
CCCCCCc1cc2cc(C(=O)Nc3ccc(OC)cc3)c(=O)oc2cc1O	i	78	i	i	i	i	i	MPTP swell DR=1.1;MPTP counter DR=<2.5
O=C(CSCc1ccc(Cl)cc1)Nc1cc([N+](=O)[O-])ccc1O	i	99	i	i	i	i	88
Nn1c(SCc2cccc3ccccc23)nnc1-c1n[nH]c2c1CCC2	i	nt	i	nt	nt	nt	nt
O=C(NCCc1c[nH]c2ccccc12)OCc1cn(Cc2cc(F)ccc2F)nn1	i	nt	i	nt	nt	nt	nt
O=C(Nc1ccccc1)Nc1ccc2snnc2c1	i	101	i	i	i	i	92
CC(C)CN1C(=O)C[C@@]2(C(=O)N(C)c3ccc(NS(=O)(=O)c4ccc(F)cc4)cc32)C1c1ccccc1 (stereo partly specified)	i	nt	i	nt	nt	nt	nt
CS(=O)(=O)c1cccc(C(=O)Nc2cccc(-c3nc4ccccc4[nH]3)c2)c1	i	i	i	i	i	i	nt
O=[N+]([O-])c1ccc(O)c(/C=N/n2cnc3ccccc32)c1	i	69	i	i	i	i	79
COc1ccc(C(=O)OCCN2CCN(C3CN(Cc4cn(Cc5ccccc5C(F)(F)F)nn4)S(=O)(=O)C3)CC2)cc1OC (stereo unspecified)	i	nt	i	nt	nt	nt	nt
O=C(COc1ccc([N+](=O)[O-])cc1)NNC(=O)Nc1ccc([N+](=O)[O-])cc1	i	67	i	i	i	i	96
COCCCN1C(=O)[C@H](CC(=O)NCC23CC4CC(CC(C4)C2)C3)[C@]2(C(=O)OC)CCCCC=C12	i	nt	i	nt	nt	nt	nt
COC(=O)C1CN(CCc2ccccc2)CCS(=O)(=O)N1Cc1ccc(Cl)cc1 (stereo unspecified)	i	nt	i	nt	nt	nt	nt
COc1cc(/C=C2\C(=O)N(c3ccccc3)N=C2C)ccc1Oc1ccc([N+](=O)[O-])cc1[N+](=O)[O-]	i	88	i	i	i	i	61
Oc1cccc(C(O)CNCc2ccc(-c3ccccc3)cc2)c1 (stereo unspecified)	i	92	i	i	i	i	i	MPTP swell DR=4.2;MPTP counter DR=51
CCOC(=O)[C@@]12CCCC=C1N(CCc1ccc(Cl)cc1)C(=O)[C@H]2CC(=O)NCCCCc1ccccc1	i	nt	i	nt	nt	nt	nt
CC(=O)CC[C@H]1CC[C@]2(CCCN(C(=O)C(C)(C)C)C2)O1	i	nt	i	nt	nt	nt	nt
CCC(CO)Nc1cccc2c1S(=O)(=O)N(Cc1cn(Cc3ccc(C(F)(F)F)cc3)nn1)Cc1ccccc1O2 (stereo unspecified)	i	nt	i	nt	nt	nt	nt
CC(=O)Oc1cc2c(s1)CCN(C(C(=O)C1CC1)c1ccccc1F)C2 (stereo unspecified)	i	nt	i	nt	nt	nt	nt
O=C(Nc1ccccc1[N+](=O)[O-])NC1CCCCN(Cc2ccc(Cl)cc2)C1=O (stereo unspecified)	i	nt	i	nt	nt	nt	nt
CC(C)(N[C@@H](Cc1ccccc1)C(=O)NCCCc1ccccc1)C(=O)NCc1ccccc1	i	nt	i	nt	nt	nt	nt
O=C(NNC1=C(C(=O)C(F)(F)F)CCC1)c1ccc(Cl)cc1	i	92	i	i	nt	i	77

Screens (PubChem BioAssay)
